ChEMBL document CHEMBL5712081, “Signaling function of PRC2 is essential for TCR-driven T cell responses” (J Exp Med, 2018)
pIC50: −log10 of the molar value. The source made the active and inactive calls. No cut-off for these calls is given here.

Assays:
[1] = target: T1, Histone-lysine N-methyltransferase EZH1 (Homo sapiens) (UniProt Q92800); assay: Inhibition of Ezh1 in human CD4+ T cell by mass spectrometry analysis; type: cell-based
T1 sequence (whole entry): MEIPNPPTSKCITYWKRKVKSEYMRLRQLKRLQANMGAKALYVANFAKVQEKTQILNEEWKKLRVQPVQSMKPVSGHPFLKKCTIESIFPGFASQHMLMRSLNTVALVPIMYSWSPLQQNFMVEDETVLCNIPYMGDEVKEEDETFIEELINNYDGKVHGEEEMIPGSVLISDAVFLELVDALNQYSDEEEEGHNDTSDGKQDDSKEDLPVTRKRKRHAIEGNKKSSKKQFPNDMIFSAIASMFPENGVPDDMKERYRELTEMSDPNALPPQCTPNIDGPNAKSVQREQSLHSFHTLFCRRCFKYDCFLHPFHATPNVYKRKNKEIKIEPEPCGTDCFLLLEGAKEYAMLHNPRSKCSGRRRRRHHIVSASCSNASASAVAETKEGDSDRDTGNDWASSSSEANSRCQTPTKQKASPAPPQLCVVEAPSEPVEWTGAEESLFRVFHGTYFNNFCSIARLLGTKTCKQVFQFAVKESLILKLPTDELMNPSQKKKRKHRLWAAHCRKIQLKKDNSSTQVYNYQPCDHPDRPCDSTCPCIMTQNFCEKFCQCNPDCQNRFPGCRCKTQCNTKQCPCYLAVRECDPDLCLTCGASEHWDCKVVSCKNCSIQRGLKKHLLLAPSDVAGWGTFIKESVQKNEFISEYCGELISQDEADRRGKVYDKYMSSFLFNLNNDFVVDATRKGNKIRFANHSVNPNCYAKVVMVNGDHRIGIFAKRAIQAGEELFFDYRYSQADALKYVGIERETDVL

CD4+ T cell [2] = assay: Down-regulation of Erk phosphorylation in human CD4+ T cell upto 50 uM by Western blotting analysis; type: functional, cell-based
Summary of the method: (§1)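 Purified CD4+ T cells in DMSO or inhibitor were coated with 10 μg/ml anti-CD3 and 2.5 μg/ml anti-CD28 on ice for 20 min. They were cross-linked with 20 μg/ml anti-hamster IgG for 2 or 10 min at 37°C, then lysed in 0.5% NP-40 buffer. pErk1/2 (T202/Y204) was read by Western blot and normalized to total Erk. Three independent experiments.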

Mus musculus [3] = assay: Protection against Foxp3-DTR expressing C57BL/6 autoimmune mouse model assessed as reversal of splenomegaly at 150 mg/kg after 8 days of Dtx treatment for 5 days; type: functional, organism-based; settings: time 5.0 day
Summary of the method: (§2)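 Foxp3-DTR mice were given DTx to deplete Treg cells, with 150 mg/kg inhibitor either at the same time or from day 8 onward. Splenic Foxp3+ Treg frequency was measured, spleen and lymph node size was photographed, and total lymphoid cells in lymph nodes were counted per mouse.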

CD4+ T cell [4] = assay: Down-regulation of Erk phosphorylation in human CD4+ T cell upto 50 uM in the presence of PMA by Western blotting analysis; type: functional, cell-based
Summary of the method: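 Purified CD4+ T cells in DMSO or inhibitor were given prewarmed medium with 5 ng/ml PMA for 10 min at 37°C and lysed in 0.5% NP-40 buffer. pErk1/2 (T202/Y204) was detected by Western blot and normalized to total Erk1/2. Three independent experiments.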

CD4+ T cell [5] = assay: Downregulation of Erk phosphorylation in TCR-triggered human CD4+ T cell at 10 uM by Western blotting analysis; type: functional, cell-based; summary of the method: as §1
Mus musculus [6] = assay: Protection against Foxp3-DTR expressing C57BL/6 autoimmune mouse model assessed as prevention of regulatory t cell depletion at 150 mg/kg after 8 days of Dtx treatment for 5 days; type: functional, organism-based; settings: time 5.0 day; summary of the method: as §2
Mus musculus [7] = assay: Protection activity against Foxp3-DTR expressing C57BL/6 autoimmune mouse model assessed as decrease in number of Ki67+ cells at 150 mg/kg after 8 days of Dtx treatment for 5 days; type: functional, organism-based; settings: time 5.0 day
Summary of the method: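 Foxp3-DTR mice were given DTx, and 150 mg/kg inhibitor was started on day 8 after DTx initiation. Ki67+ dividing CD19+ B, CD4+ and CD8+ T cells in lymph nodes were measured per mouse. Two experiments, n = 4–15, unpaired Student's t test.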

[8] = target: T2, Histone-lysine N-methyltransferase EZH1 (Homo sapiens, UniProt Q92800); assay: Inhibition of human EZH1
T2 sequence (Q92800 whole entry): T1 sequence (whole entry)

Mus musculus [9] = assay: Antiinflammatory activity in Foxp3-DTR expressing C57BL/6 autoimmune mouse model assessed as decrease in T-cells at 150 mg/kg after 8 days of Dtx treatment for 5 days; type: functional, organism-based; settings: time 5.0 day
Summary of the method: (§3)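 Foxp3-DTR mice were depleted of Treg cells by DTx injection. They received 150 mg/kg inhibitor either together with DTx or starting on day 8 after DTx began. Total cells and T cells, B cells, granulocytes and macrophages in secondary lymphoid organs were counted.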

Mus musculus [10] = assay: Antiinflammatory activity in Foxp3-DTR expressing C57BL/6 autoimmune mouse model assessed as decrease in B-cells at 150 mg/kg after 8 days of Dtx treatment for 5 days; type: functional, organism-based; settings: time 5.0 day; summary of the method: as §3
Mus musculus [11] = assay: Antiinflammatory activity in Foxp3-DTR expressing C57BL/6 autoimmune mouse model assessed as decrease in granulocytes at 150 mg/kg after 8 days of Dtx treatment for 5 days; type: functional, organism-based; settings: time 5.0 day; summary of the method: as §3
Mus musculus [12] = assay: Antiinflammatory activity in Foxp3-DTR expressing C57BL/6 autoimmune mouse model assessed as decrease in macrophages at 150 mg/kg after 8 days of Dtx treatment for 5 days; type: functional, organism-based; settings: time 5.0 day; summary of the method: as §3
CD4+ T cell [13] = assay: Anti-proliferative activity against TCR induced mouse CD4+ T cell
CD4+ T cell [14] = assay: Down-regulation of Erk phosphorylation in TCR-triggered human CD4+ T cell by Western blotting analysis; type: functional, cell-based; summary of the method: as §1
CD4+ T cell [15] = assay: Down-regulation of Mek1/2 at S217/221 phosphorylation in TCR-triggered human CD4+ T cell at 10 uM by Western blotting analysis; type: functional, cell-based
Summary of the method: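 CD4+ T cells in DMSO or 10 µM inhibitor were stimulated with anti-CD3 plus anti-CD28 antibodies. pMek1/2 (S217/221) was measured by Western blot and normalized to total Mek1. Three independent experiments.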

CD4+ T cell [16] = assay: Effect on Erk phosphorylation in TCR-triggered human CD4+ T cell at 10 uM by Western blotting analysis; type: functional, cell-based; summary of the method: as §1
[17] = target: T1, Histone-lysine N-methyltransferase EZH1 (Homo sapiens); assay: Inhibition of EZH1 (unknown origin) at 2 nM
[18] = target: Histone-lysine N-methyltransferase EZH2 (Homo sapiens) (UniProt Q15910); assay: Inhibition of EZH2 (unknown origin) at 45 nM
Histone-lysine N-methyltransferase EZH2 (Homo sapiens), sequence (Q15910 whole entry, looked up): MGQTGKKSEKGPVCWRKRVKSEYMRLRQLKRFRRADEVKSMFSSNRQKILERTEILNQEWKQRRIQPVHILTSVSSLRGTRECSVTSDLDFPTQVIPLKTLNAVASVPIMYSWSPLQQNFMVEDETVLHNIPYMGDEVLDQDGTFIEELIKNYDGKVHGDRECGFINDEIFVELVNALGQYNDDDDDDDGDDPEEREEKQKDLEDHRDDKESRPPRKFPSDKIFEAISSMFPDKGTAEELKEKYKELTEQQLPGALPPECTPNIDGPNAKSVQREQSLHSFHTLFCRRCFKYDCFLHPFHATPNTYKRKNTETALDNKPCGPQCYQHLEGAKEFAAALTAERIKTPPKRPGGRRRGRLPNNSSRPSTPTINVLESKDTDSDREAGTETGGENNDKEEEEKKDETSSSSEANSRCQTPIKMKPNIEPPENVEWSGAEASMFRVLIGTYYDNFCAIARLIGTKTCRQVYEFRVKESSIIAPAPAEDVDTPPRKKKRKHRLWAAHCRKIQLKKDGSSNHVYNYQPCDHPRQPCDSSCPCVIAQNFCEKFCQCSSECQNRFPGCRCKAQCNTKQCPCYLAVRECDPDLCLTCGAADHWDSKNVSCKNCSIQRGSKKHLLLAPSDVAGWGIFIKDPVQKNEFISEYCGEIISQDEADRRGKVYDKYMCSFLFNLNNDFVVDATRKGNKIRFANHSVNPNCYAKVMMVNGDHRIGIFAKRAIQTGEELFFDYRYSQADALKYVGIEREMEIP

Row | inhibition [1] | pIC50 [8] | inhibition [17] | inhibition [18] | Compound | Activity (CD4+ T cell [2]) | Activity (Mus musculus [3]) | Activity (CD4+ T cell [4]) | Activity (CD4+ T cell [5]) | Activity (Mus musculus [6]) | Activity (Mus musculus [7]) | Activity (Mus musculus [9]) | Activity (Mus musculus [10]) | Activity (Mus musculus [11]) | Activity (Mus musculus [12]) | Activity (CD4+ T cell [13]) | Activity (CD4+ T cell [14]) | Activity (CD4+ T cell [15]) | Activity (CD4+ T cell [16])
1 | Active | 6.20 | – | – | Cc1cc(C)c(CNC(=O)c2cc(-c3ccc(N4CCN(C)CC4)nc3)cc3c2c(C)cn3C(C)C)c(=O)[nH]1 | Active | Active | inactive | Active | Active | Active | Active | Active | Active | Active | Active | – | – | –
2 | – | – | – | – | CCCc1cc(C)n(C)c(=O)c1CN(C)C(=O)c1cc(-c2ccc(N3CCN(C(C)C)CC3)nc2)cc2c1cnn2C(C)C | – | – | – | – | – | – | – | – | – | – | – | inactive | – | –
3 | – | – | Active | Active | CCCc1cc(C)[nH]c(=O)c1CNC(=O)c1cc(-c2ccc(N3CCN(C(C)C)CC3)nc2)cc2c1cnn2C(C)C | – | – | – | – | – | – | – | – | – | – | – | Active | Active | Active
